In ChEMBL document CHEMBL3808365, “Potent and Selective CK2 Kinase Inhibitors with Effects on Wnt Pathway Signaling in Vivo” (ACS Med Chem Lett, 2016):
Each block holds one compound with its values, some of them ahead of it. Active and inactive are the calls of the source. No cut-off for these calls is given here.

Legend:
[1] = Antiproliferative activity against human […] cells after 72 hrs by alamar blue assay; format: functional; details: HCT-116, 72 h
[2] = Fraction unbound in human plasma at 10 uM by equilibrium dialysis method; format: ADME, cell-free
[3] = Inhibition of CK2 in mouse L-Wnt3a cells assessed as suppression of Wnt3a-mediated L S/L Super TOPFlash reporter gene transcription after 24 hrs; details: L Wnt-3A
[4] = Intrinsic clearance in rat hepatocyte assessed per 10^6 cells; format: ADME, cell-based; details: hepatocytes, read-out: CLH
[5] = Aqueous solubility of the compound in phosphate buffer at pH 7.4 incubated for 24 hrs by LC/MS/MS method; format: physicochemical
Rattus norvegicus = experiment: AUC in rat at 10 mg/kg, po; format: ADME, organism-based; details: in vivo
[6] = Intrinsic clearance in human liver microsomes; format: ADME; details: read-out: CLH
[7] = Antiproliferative activity against human DLD1 cells after 72 hrs by alamar blue assay; format: functional; details: DLD-1, 72 h
[8] = molecular target: T1, Casein kinase II subunit alpha (Homo sapiens, UniProt P68400); experiment: Inhibition of full length N-terminal 6xHis-tagged recombinant human CK2alpha expressed in fall armyworm Sf21 cells using BODIPY-FL-RRRDDDSDDD-CONH2 as substrate after 90 mins by mobility shift assay
[9] = molecular target: Voltage-gated inwardly rectifying potassium channel KCNH2 (Homo sapiens, UniProt Q12809); experiment: Inhibition of human ERG expressed in CHO cells by patch clamp assay; format: cell-based
Casein kinase II = Casein kinase II (Homo sapiens, UniProt P19784+P67870+P68400); experiment: Inhibition of CK2 in human DLD1 HA-myr-AKT1 cells assessed as suppression of AKTser129 phosphorylation after 3 to 24 hrs by Western blot analysis
[10] = molecular target: T1, Casein kinase II subunit alpha; experiment: Binding affinity to His-tagged recombinant human CK2alpha (6 to 335 residues) after 50 to 116.7 mins by surface plasmon resonance assay
Hepatocyte = experiment: Drug metabolism in rat hepatocytes assessed as oxidative demethylated metabolite formation; format: ADME, cell-based
[11] = Antiproliferative activity against human SW620 cells after 72 hrs by alamar blue assay; format: functional; details: SW-620, 72 h
Liver microsome [12] = experiment: Drug metabolism in human liver microsomes in presence of ABT; format: ADME
How it was run: (§1)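 Metabolite formation studied in rat and human liver microsome incubations with ABT present, to probe oxidative clearance.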

Liver microsome [13] = experiment: Drug metabolism in rat liver microsomes in presence of ABT; format: ADME; how it was run: as §1
[14] = molecular target: Death-associated protein kinase 2 (Homo sapiens) (UniProt Q9UIK4); experiment: Inhibition of Dapk2 (unknown origin) at 0.1 uM by quantitative PCR
How it was run: (§2)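 Single-concentration screen at 0.1 μM, run as part of a selectivity panel of 402 kinases.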

[15] = molecular target: Homeodomain-interacting protein kinase 3 (Homo sapiens) (UniProt Q9H422); experiment: Inhibition of Hipk3 (unknown origin) at 0.1 uM by quantitative PCR; how it was run: as §2
SW-620 = experiment: Antitumor activity against human SW620 cells harboring APC mutation xenografted in ip dosed Ncr nu/nu mouse administered as bolus dose for once in every week for 3 weeks; format: functional, organism-based
Mus musculus [16] = experiment: In vivo inhibition of active beta-catenin phosphorylation at Ser37 or Thr41 in human SW620 cells xenografted in iv dosed Ncr nu/nu mouse after 48 hrs by Western blot analysis; format: functional, organism-based; details: SW-620
How it was run: (§3)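 SW620 (APC mutant) xenograft mice dosed IV at 10 or 30 mg/kg; pAKT S129 and active β-catenin measured by Western blot of tumor lysates, one lane per vehicle- or compound-treated animal.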

[17] = molecular target: Homeodomain-interacting protein kinase 4 (Homo sapiens) (UniProt Q8NE63); experiment: Inhibition of Hipk4 (unknown origin) at 0.1 uM by quantitative PCR; how it was run: as §2
[18] = molecular target: Bone morphogenetic protein receptor type-1B (Homo sapiens) (UniProt O00238); experiment: Inhibition of BMPR1b (unknown origin) at 0.1 uM by quantitative PCR
[19] = Antitumor activity against human SW620 cells harboring APC mutation xenografted in Ncr nu/nu mouse at 30 mg/kg, ip administered as bolus dose for once in every week for 3 weeks; format: functional; details: SW-620, ip, 504 h, read-out: TGI
How it was run: (§4)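 Mouse xenografts (HCT-116 β-catenin mutant; SW620 APC mutant) dosed at 30 mg/kg weekly for 3 cycles; efficacy expressed as % tumor growth inhibition.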

Mus musculus [20] = experiment: In vivo inhibition of AKT phosphorylation in human SW620 cells xenografted in iv dosed Ncr nu/nu mouse after 48 hrs by Western blot analysis; format: functional, organism-based; details: SW-620; how it was run: as §3
[21] = molecular target: Dual specificity tyrosine-phosphorylation-regulated kinase 4 (Homo sapiens) (UniProt Q9NR20); experiment: Inhibition of Dyrk4 (unknown origin) at 0.1 uM by quantitative PCR; how it was run: as §2
Mus musculus [22] = experiment: Toxicity in ip dosed Ncr nu/nu mouse xenografted with human SW620 cells harboring APC mutation assessed as reversible body weight loss measured on day 25; format: organism-based, SW-620; details: in vivo
[23] = molecular target: Death-associated protein kinase 3 (Homo sapiens) (UniProt O43293); experiment: Inhibition of Dapk3 (unknown origin) at 0.1 uM by quantitative PCR; how it was run: as §2
[24] = molecular target: Homeodomain-interacting protein kinase 2 (Homo sapiens) (UniProt Q9H2X6); details: 0.1 uM
Mus musculus [25] = experiment: In vivo inhibition of AKT phosphorylation at S129 in human DLD1 cells xenografted in Ncr nu/nu mouse at 10 mg/kg, iv measured up to 24 hrs; format: functional, organism-based; details: DLD-1
How it was run: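 DLD-1 TOPflash xenograft mice given a single 10 mg/kg IV dose; tumor AKT Ser129 phosphorylation assessed out to 24 h.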

[26] = molecular target: Homeodomain-interacting protein kinase 1 (Homo sapiens) (UniProt Q86Z02); experiment: Inhibition of Hipk1 (unknown origin) at 0.1 uM by quantitative PCR; how it was run: as §2
[27] = molecular target: Dual specificity tyrosine-phosphorylation-regulated kinase 1A (Homo sapiens) (UniProt Q13627); experiment: Inhibition of Dyrk1a (unknown origin) at 0.1 uM by quantitative PCR; how it was run: as §2
[28] = molecular target: Dual specificity tyrosine-phosphorylation-regulated kinase 1B (Homo sapiens) (UniProt Q9Y463); experiment: Inhibition of Dyrk1b (unknown origin) 0.1 uM by quantitative PCR; how it was run: as §2
Mus musculus [29] = experiment: Toxicity in ip dosed Ncr nu/nu mouse xenografted with human HCT-116 cells harboring beta-catenin mutation assessed as reversible body weight loss measured on day 25; format: organism-based; details: in vivo
[30] = molecular target: Dual specificity tyrosine-phosphorylation-regulated kinase 3 (Homo sapiens) (UniProt O43781); experiment: Inhibition of Dyrk3 (unknown origin) at 0.1 uM by quantitative PCR; how it was run: as §2
Mus musculus [31] = experiment: In vivo inhibition of Wnt-associated Tcf4-luciferase gene transcription in human DLD1 cells xenografted in Ncr nu/nu mouse at 10 mg/kg, iv measured at 8 hrs; format: functional; details: DLD-1, iv
HCT-116 = experiment: Antitumor activity against human HCT116 cells harboring beta-catenin mutation xenografted in ip dosed Ncr nu/nu mouse administered as bolus dose for once in every week for 3 weeks; format: functional, organism-based
Plasma = experiment: Drug uptake in Ncr nu/nu mouse plasma xenografted with human DLD1 cells at 10 mg/kg, iv measured up to 24 hrs; format: ADME, organism-based, DLD-1; details: in vivo
How it was run: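 Single 10 mg/kg IV dose in DLD-1 TOPflash xenograft mice; plasma drug concentration followed to 24 h.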

Mus musculus [32] = experiment: Toxicity in Ncr nu/nu mouse xenografted with human SW620 cells harboring APC mutation assessed as reduction in body weight at 30 mg/kg, ip measured on day 25; format: organism-based, SW-620; parameters: scale not given: the % may be the effect or the level left; details: in vivo
How it was run: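 SW620 (APC mutant) xenograft mice dosed weekly for 3 cycles; body weight change in treated animals recorded on day 25 as mean % change.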

L-Wnt3a = experiment: Inhibition of CK2 in mouse L-Wnt3a cells assessed as depletion of active form of beta-catenin after 1 hr by Western blot method; format: cell-based
[33] = Antitumor activity against human HCT116 cells harboring beta-catenin mutation xenografted in Ncr nu/nu mouse at 30 mg/kg, ip administered as bolus dose for once in every week for 3 weeks; format: functional; details: HCT-116, ip, 504 h, read-out: TGI; how it was run: as §4

Chain of Voltage-gated inwardly rectifying potassium channel KCNH2 (Q12809 whole entry): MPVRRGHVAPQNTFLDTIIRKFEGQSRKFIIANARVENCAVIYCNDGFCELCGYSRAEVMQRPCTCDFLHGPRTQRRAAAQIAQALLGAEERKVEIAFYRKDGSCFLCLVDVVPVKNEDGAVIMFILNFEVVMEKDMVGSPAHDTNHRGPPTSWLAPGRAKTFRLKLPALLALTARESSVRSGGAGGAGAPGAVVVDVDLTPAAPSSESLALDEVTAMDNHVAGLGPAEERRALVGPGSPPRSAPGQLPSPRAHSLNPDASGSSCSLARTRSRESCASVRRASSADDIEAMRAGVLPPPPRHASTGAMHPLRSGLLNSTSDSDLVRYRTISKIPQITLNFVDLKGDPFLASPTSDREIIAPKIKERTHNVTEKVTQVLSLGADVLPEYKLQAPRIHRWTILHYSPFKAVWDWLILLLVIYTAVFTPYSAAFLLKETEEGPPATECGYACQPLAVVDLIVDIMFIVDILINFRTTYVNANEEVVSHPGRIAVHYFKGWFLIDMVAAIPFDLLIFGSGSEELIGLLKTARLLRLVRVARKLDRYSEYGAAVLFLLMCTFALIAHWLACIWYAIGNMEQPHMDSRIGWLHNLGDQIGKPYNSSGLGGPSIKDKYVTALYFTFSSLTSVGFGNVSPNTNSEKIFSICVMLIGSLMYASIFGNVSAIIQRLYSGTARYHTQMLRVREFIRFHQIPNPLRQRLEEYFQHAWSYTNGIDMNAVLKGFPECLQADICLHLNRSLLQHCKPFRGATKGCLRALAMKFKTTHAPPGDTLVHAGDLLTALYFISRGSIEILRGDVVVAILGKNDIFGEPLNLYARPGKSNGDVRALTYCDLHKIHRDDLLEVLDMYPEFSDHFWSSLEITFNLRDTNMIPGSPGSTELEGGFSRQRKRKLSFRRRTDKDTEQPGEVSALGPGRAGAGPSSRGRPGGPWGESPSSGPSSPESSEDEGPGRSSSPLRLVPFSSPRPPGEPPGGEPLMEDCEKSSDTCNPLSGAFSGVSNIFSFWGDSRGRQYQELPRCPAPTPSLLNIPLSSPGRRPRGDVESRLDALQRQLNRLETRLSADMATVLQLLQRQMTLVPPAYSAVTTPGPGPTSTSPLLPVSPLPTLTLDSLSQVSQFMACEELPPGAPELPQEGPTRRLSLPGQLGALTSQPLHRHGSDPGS
T1 sequence (P68400 whole entry): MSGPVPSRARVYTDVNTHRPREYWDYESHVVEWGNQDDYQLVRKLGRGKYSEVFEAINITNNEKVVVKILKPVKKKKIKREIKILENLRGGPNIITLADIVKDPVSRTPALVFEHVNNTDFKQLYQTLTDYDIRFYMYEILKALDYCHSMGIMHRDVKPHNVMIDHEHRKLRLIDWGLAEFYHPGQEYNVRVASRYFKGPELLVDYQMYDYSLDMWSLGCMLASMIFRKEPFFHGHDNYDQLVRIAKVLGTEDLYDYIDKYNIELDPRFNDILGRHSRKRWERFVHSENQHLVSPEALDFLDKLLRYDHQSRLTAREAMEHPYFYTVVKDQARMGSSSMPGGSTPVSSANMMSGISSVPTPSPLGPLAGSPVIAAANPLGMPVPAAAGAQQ
Chain of Homeodomain-interacting protein kinase 2 (Homo sapiens) (Q9H2X6 whole entry, looked up): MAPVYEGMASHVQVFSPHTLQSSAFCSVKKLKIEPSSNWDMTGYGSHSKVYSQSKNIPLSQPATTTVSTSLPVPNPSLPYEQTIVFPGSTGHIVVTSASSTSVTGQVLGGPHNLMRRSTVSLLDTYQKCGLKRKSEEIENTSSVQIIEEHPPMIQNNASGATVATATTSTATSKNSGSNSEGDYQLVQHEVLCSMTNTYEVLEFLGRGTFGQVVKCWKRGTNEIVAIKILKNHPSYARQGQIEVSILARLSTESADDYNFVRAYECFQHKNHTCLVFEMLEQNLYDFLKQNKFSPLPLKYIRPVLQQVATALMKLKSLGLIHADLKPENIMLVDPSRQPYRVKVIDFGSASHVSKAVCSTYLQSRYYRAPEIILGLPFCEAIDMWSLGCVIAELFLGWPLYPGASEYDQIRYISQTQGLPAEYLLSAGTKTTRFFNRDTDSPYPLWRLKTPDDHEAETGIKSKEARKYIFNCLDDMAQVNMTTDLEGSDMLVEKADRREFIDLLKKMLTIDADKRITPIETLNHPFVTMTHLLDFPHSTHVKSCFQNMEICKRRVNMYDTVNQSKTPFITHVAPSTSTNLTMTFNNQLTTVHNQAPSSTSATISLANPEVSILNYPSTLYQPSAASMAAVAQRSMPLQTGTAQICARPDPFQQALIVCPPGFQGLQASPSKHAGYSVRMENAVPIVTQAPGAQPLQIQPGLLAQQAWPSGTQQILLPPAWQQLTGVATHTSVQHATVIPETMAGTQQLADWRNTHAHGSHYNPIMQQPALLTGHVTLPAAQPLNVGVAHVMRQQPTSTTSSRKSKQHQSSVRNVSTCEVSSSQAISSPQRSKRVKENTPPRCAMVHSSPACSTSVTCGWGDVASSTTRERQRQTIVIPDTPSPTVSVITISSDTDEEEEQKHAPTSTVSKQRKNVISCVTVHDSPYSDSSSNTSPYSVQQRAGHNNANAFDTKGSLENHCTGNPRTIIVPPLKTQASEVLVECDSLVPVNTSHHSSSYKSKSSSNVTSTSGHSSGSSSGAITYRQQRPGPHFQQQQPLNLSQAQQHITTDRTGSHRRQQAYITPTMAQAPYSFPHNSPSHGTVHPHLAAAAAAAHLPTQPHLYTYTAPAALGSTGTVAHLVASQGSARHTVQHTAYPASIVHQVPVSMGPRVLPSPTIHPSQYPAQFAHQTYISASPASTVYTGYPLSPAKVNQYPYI
Chain of Death-associated protein kinase 3 (Homo sapiens) (O43293 whole entry, looked up): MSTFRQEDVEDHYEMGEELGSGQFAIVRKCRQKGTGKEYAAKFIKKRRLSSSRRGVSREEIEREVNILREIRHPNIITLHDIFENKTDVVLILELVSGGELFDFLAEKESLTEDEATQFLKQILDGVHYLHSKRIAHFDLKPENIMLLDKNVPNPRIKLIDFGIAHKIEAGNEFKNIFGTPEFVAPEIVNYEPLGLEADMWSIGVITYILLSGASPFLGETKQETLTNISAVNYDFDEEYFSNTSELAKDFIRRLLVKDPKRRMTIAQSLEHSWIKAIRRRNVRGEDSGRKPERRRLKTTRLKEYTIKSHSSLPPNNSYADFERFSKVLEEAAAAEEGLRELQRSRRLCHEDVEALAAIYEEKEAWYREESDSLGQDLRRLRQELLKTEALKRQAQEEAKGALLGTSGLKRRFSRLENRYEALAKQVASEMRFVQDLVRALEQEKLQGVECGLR
Chain of Casein kinase II (P67870 whole entry, the tested form may be a part): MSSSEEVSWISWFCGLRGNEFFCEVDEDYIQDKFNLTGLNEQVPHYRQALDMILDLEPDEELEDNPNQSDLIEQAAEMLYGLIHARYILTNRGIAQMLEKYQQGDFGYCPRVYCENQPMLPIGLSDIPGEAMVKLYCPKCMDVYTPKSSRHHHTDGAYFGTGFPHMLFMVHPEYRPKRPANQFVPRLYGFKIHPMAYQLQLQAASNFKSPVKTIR
Chain of Casein kinase II (P68400 whole entry, the tested form may be a part): as the sequence (P68400 whole entry) above
Chain of Casein kinase II (P19784 whole entry, the tested form may be a part): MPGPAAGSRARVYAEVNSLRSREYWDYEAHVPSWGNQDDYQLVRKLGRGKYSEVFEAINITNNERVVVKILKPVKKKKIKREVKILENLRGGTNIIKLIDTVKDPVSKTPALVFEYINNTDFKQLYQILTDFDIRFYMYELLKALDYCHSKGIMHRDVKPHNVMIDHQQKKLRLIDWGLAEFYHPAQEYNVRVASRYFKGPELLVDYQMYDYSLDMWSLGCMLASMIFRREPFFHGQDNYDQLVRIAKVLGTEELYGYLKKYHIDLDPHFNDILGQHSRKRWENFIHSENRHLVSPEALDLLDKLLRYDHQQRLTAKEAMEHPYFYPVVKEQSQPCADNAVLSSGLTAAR
Chain of Dual specificity tyrosine-phosphorylation-regulated kinase 4 (Homo sapiens) (Q9NR20 whole entry): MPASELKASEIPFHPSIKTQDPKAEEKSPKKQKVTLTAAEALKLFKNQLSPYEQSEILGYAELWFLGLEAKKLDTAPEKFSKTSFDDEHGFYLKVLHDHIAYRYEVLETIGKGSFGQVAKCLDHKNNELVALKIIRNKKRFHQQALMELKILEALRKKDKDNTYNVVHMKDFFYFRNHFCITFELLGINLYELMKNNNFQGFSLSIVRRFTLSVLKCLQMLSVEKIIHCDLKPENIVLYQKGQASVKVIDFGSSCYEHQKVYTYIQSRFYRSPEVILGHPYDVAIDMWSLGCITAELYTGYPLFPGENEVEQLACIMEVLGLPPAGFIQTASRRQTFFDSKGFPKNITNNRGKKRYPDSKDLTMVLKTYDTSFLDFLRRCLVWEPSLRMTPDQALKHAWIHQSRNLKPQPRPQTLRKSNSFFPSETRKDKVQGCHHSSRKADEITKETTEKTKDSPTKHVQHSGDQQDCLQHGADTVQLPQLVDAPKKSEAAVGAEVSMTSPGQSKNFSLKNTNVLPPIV
Chain of Dual specificity tyrosine-phosphorylation-regulated kinase 3 (Homo sapiens) (O43781 whole entry): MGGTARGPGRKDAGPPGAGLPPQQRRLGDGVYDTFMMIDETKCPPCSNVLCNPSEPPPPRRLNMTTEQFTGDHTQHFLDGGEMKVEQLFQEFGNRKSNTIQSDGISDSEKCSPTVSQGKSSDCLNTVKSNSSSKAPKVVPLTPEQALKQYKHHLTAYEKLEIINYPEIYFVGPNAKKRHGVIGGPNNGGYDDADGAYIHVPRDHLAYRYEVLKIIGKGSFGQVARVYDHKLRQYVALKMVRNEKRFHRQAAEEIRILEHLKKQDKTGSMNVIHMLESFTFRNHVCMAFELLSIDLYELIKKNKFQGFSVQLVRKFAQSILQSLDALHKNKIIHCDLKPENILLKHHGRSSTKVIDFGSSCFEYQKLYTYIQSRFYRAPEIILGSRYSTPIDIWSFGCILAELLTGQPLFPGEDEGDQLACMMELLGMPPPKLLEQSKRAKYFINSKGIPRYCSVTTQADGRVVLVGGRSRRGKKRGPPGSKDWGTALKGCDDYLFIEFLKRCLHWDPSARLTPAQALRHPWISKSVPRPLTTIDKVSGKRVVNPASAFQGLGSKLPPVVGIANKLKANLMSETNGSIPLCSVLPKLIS

fraction unbound at 10 µM [2]: 0.26
IC50 [3]: 75 nM
hepatocyte CLint [4]: 32 µL/min/1e6 cells
solubility at 24 h [5]: > 1000 µM
AUC (Rattus norvegicus): 0.36 µM·h
microsomal CLint [6]: 9 µL/min/mg
IC50 [8]: < 3 nM
IC50 (Casein kinase II): 1 nM
Kd [10]: 0.0482 nM
Drug metabolism (Hepatocyte): metabolite_detected
Drug metabolism (Liver microsome [12]): metabolite_notdetected
Drug metabolism (Liver microsome [13]): metabolite_notdetected
Compound: CC(=O)Nc1cc(Nc2cc(NC3CC3)n3ncc(C#N)c3n2)ccc1N(C)CCN(C)C
GI50 [1]: 30 nM
GI50 [7]: 80 nM
IC50 [9]: 4000 nM
GI50 [11]: 30 nM

fraction unbound at 10 µM [2]: 0.39
inhibition [15]: > 50%
IC50 [3]: 43 nM
hepatocyte CLint [4]: 8 µL/min/1e6 cells
inhibition [17]: > 50%
inhibition [18]: 74%
inhibition [21]: > 50%
solubility at 24 h [5]: > 1000 µM
microsomal CLint [6]: 7 µL/min/mg
inhibition [24]: > 50%
inhibition [26]: > 50%
inhibition [27]: > 50%
inhibition [28]: > 50%
inhibition [30]: > 50%
Drug uptake (Plasma): Not Active
Compound: CC(=O)Nc1cc(Nc2cc(NC3CC3)n3ncc(C#N)c3n2)ccc1N(C)CCN
GI50 [1]: 10 nM
inhibition [14]: > 50%
TGI (SW-620): Dose-dependent effect
inhibition (Mus musculus [16]): Dose-dependent effect
inhibition in vivo at 30 mg/kg [19]: 74%
inhibition (Mus musculus [20]): Dose-dependent effect
GI50 [7]: 50 nM
Activity (Mus musculus [22]): Dose-dependent effect
inhibition [23]: > 50%
IC50 [9]: > 100000 nM
inhibition (Mus musculus [25]): Active
Activity (Mus musculus [29]): Dose-dependent effect
GI50 [11]: 5 nM
inhibition in vivo at 10 mg/kg (Mus musculus [31]): 40%
TGI (HCT-116): Dose-dependent effect
Activity (Mus musculus [32]): 6.8%
inhibition (L-Wnt3a): Dose-dependent effect
inhibition in vivo at 30 mg/kg [33]: 94%
